# Bioassay records from PubChem.
# Shown are actives, neighbours in structure and some others; about 2.6% of the full set was active somewhere.
# SENP8 block-1 = blocks human SENP8 cleavage of Nedd8 substrate | 0.64% of 360,000 active | inhibition, % at 20 µM | AID 602440 | recombinant SENP8, Nedd8 substrate fluorescence | Q96LD8; in the data active = inhibition mostly above about 40%, no sharp cut-off; inactive = mostly below about 27%
# SENP1 inh = blocks the human SENP1 SUMO protease catalytic domain | Q9P0U3 | inhibition, % at 10 µM | 0.21% of 360,000 active | AID 624204 | recombinant SENP1 catalytic domain, CyPet-SUMO1-YPet FRET cleavage;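 active = inhibition at least 30% at 10 µM, raw YFP signal under a set limit, fluorescence ratio 0.5 to 1.5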;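 note: 0% = enzyme with DMSO and 100% = no enzyme wells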
# Target sequence (Q9P0U3 419-644 limits assumed): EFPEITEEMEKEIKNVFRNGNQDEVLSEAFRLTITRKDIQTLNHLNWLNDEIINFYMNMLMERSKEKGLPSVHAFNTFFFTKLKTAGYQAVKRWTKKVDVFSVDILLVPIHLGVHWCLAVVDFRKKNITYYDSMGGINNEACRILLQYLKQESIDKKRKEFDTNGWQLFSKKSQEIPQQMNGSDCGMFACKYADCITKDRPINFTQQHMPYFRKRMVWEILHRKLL
#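 Test system: human SENP1 catalytic domain; medium: Tris pH 8 buffer plus EDTA, NaCl, BME, BSA, NP40, catalase; incubation: 50 min reaction at room temperature; technique: FRET, CFP and YFP emission; controls: no-enzyme low control and enzyme-plus-DMSO high control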
# SENP8 block-2 = inhibitors of human SENP8 protease | purified SENP8, Z-RLRGG-aminoluciferin cleavage, luminescence | 1.2% of 330,000 active | Q96LD8 | inhibition, % at 10 µM | AID 2540; in the data active = inhibition above about 50%
# SENP6 block = inhibitors of human SENP6 protease. Q9GZR1. Recombinant SENP6 catalytic domain, aminoluciferin luminescence. inhibition, % at 10 µM. 1.8% of 330,000 active;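 active = inhibition above about 50% at the single tested dose, limit read from the data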;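 note: plate controls were DMSO wells with enzyme for no effect and DMSO wells lacking enzyme for full effect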
# SENP7 inh = inhibitors of human SENP7 protease | Q9BQF6 | recombinant SENP7, Z-RLRGG-aminoluciferin luminescence, 40 min | inhibition, % at 5 µM | 1.5% of 330,000 active | AID 434973;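 active = inhibition above about 50% at the single test dose, limit read from the data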;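 note: plate controls were DMSO with enzyme for no effect and no enzyme buffer wells for full effect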
# Platelet DG rel = platelet dense granule release activity. human platelet-rich plasma, SFLLRN dense granule ATP release, luminescence. inhibition, %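 (compounds screened at 7.5 µM in platelet-rich plasma)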. AID 1663. 0.22% of 300,000 active;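 active = mean replicate score, as percent of positive control, at or above 50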
# SENP8 conf = confirmation of human SENP8 protease inhibitors | shares compounds with SENP7 inh | Recombinant SENP8, Z-RLRGG-aminoluciferin luminescence, 60 min | inhibition, % at 12.5 µM | 40% of 6,200 active | AID 488912;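 active = mean inhibition across replicates above about 50%, limit read from the data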
# SENP6 conf = confirmation of human SENP6 protease inhibitors; inhibition, % at 12.5 µM; 58% of 6,200 active; recombinant SENP6, Z-RLRGG-aminoluciferin luminescence; shares compounds with SENP7 inh; AID 488915
# SENP7 conf = human SENP7 inhibition, confirmed; shares compounds with SENP7 inh; recombinant SENP7, Z-RLRGG-aminoluciferin luminescence, 40 min; inhibition, % at 12.5 µM; 69% of 6,200 active
# Casp3 SENP sel = selectivity test for SENP inhibitors: human caspase-3 inhibition; shares compounds with SENP7 inh; purified caspase-3, Z-DEVD-aminoluciferin luminescence, 60 min; inhibition, % at 12.5 µM; 60% of 6,200 active;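 active = mean inhibition above about 50%, limit read from the data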;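 note: plate controls were enzyme with DMSO for no effect and wells without caspase-3 for full effect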
# Target sequence (P42574 28-227 limits assumed): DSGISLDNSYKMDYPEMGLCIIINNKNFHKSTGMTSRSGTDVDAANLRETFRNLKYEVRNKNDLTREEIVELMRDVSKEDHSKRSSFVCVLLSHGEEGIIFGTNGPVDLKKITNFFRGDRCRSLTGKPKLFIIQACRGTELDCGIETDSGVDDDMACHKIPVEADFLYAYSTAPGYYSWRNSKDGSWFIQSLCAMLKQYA
# SENP luc ctr = interferes with luciferase luminescence in SENP counter-screen; Pre-incubated SENP8/Z-RLRGG-aminoluciferin, luciferase luminescence interference; AID 488919; shares compounds with SENP7 inh; inhibition, % at 12.5 µM; 39% of 6,200 active;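 active = mean inhibition above about 50% when retested at one dose, limit read from the data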;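 note: plate controls were DMSO wells with completed reaction for no effect and substrate without enzyme for full effect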
# Numbers without * were called inactive; x = no result shown.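 Rule for the calls, unless noted: active = mean inhibition above about 50% in the one-dose retest (limit read from the data); inactive = the rest.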
SMILES,SENP8 block-1,SENP1 inh,SENP8 block-2,SENP6 block,SENP7 inh,Platelet DG rel,SENP8 conf,SENP6 conf,SENP7 conf,Casp3 SENP sel,SENP luc ctr
CC(C)OC(=O)CSc1ncnc2c1cnn2-c1ccccc1,-25,1,19,33,52*,3,15,18,26,28,7
COc1cccc(NC(=O)c2ccc(NC(=O)C(C)(C)C)cc2)c1,27,1,37,73*,72*,25,71*,66*,86*,82*,70*
FC(F)(F)c1ccc(CSc2ccccn2)cc1,14,0,-13,-8,-5,11,x,x,x,x,x
CC(C)c1nc2c(s1)CCc1onc(-c3cccc([N+](=O)[O-])c3)c1-2,10,2,-12,-17,16,0,x,x,x,x,x
C=CCOc1ccc(/C=C/C(=O)OCC(=O)N2CCN(C(C)=O)CC2)cc1,-7,2,1,2,0,x,x,x,x,x,x
NS(=O)(=O)c1ccc(NC(=O)COC(=O)c2ccc([N+](=O)[O-])s2)cc1,38,1,59*,-19,33,7,37,86*,47,19,8
NC1=NS(=O)(=O)NC1c1ccc(Br)cc1 (stereo not given),13,0,-1,2,-1,9,x,x,x,x,x
O=C(Nc1ccc(-c2n[nH]c(=S)o2)cc1)c1ccccc1Br,-154,2,49,80*,20,5,57*,54*,80*,74*,62*
O=C(CN1CCCN(S(=O)(=O)c2ccc(Br)cc2)CC1)Nc1ccc2cn[nH]c2c1,x,x,x,x,x,1,x,x,x,x,x
N#Cc1ccccc1CSc1ccc(-c2nc3ccccc3[nH]2)cn1,-48,1,49,64*,6,3,67*,63*,80*,34,53*
Cc1cc(Cn2nc(C(=O)NCc3cccs3)cc2-c2ccccc2)on1,12,1,-1,-7,6,x,x,x,x,x,x
Cc1ccc(S(=O)(=O)CC(=O)Nc2ncc([N+](=O)[O-])s2)cc1,8,-15,0,7,13,-6,x,x,x,x,x
CC(=O)c1sc(NC(=O)C2CCN(C(=O)c3ccc(F)cc3)CC2)nc1-c1ccccc1,-4,2,1,12,-2,-2,x,x,x,x,x
COc1ccc(-n2nc3c(c2NC(=O)C2CC(=O)N(c4ccccc4)C2)CS(=O)(=O)C3)cc1 (stereo not given),3,1,-3,-1,4,-1,x,x,x,x,x
O=C1/C(=C\c2cccs2)Sc2ccc3ccccc3c21,10,4,88*,92*,98*,14,9,50*,80*,78*,2
Cc1ccc(O)c(-c2cc3ccccc3[nH]2)c1,-274,-15,49,71*,53*,5,62*,62*,83*,16,71*
c1ccc(CSc2ncnc3c2cnn3-c2ccccc2)cc1,-5,3,54*,71*,72*,-10,9,7,19,5,8
CC1/C(=N/O)CC(c2ccccc2)NC1c1ccccc1 (stereo not given),10,1,-8,-38,89*,-1,6,7,9,4,3
N#C/C(=C(/O)c1ccco1)c1nc2ccccc2s1,-36,-32,81*,90*,57*,5,91*,91*,100*,91*,74*
O=C(Nc1ccc(C(=O)N2CCCCC2)cc1)Nc1cccc(Cl)c1,8,2,27,67*,73*,17,-7,-6,-4,29,4
Cc1cc(=O)oc2cc(N3C(=O)CC(Cc4ccccc4)C3=O)ccc12 (stereo not given),-120,-2,-1,-1,14,1,x,x,x,x,x
Cc1ccc2nc(SCC(=O)N3c4ccccc4CC3C)c(C)cc2c1 (stereo not given),1,1,2,6,9,-27,x,x,x,x,x
CCOc1ccc2nc(NC(=S)N(C)C)sc2c1,14,0,49,77*,57*,9,71*,69*,92*,58*,82*
Cn1c(/C=C/c2ccccc2)nc2ccccc21,-409,0,97*,99*,99*,81*,99*,100*,103*,99*,98*
O=C(Nc1ccc(F)cc1)Nc1ccc(N2CCOCC2)c2nonc12,28,2,4,17,57*,8,4,12,44,44,17
SMILES,SENP8 block-1,SENP1 inh,SENP8 block-2,SENP6 block,SENP7 inh,Platelet DG rel,SENP8 conf,SENP6 conf,SENP7 conf,Casp3 SENP sel,SENP luc ctr
COc1ccc(C(=O)Nc2ccc(C)cn2)c(OC)c1,10,1,90*,90*,94*,25,93*,92*,100*,94*,91*
Nc1sc(-c2ccccc2)cc1C(=O)N1CCNCC1,-24,-7,x,x,x,x,x,x,x,x,x
FC(F)(F)c1ccccc1NC(=S)NN=C1CCCCCC1,x,x,5,3,4,-3,x,x,x,x,x
CCCc1cc(=O)[nH]c(SCC(=O)Nc2oc(C)c3c(C)n[nH]c(=O)c23)n1,-4,-6,-3,-10,-23,-7,x,x,x,x,x
CN(C)S(=O)(=O)Oc1cccc(C(=O)Nc2ccc(Cl)c(Cl)c2)c1,5,-2,55*,64*,38,-2,11,67*,86*,15,10
CC1(C(=O)Nc2cnc3ccccc3c2)CCN1Cc1ccc(-c2ccccc2)o1 (stereo not given),-16,-8,x,x,x,x,x,x,x,x,x
CN(c1ccc(C(=O)Nc2ccc3c(c2)OCCO3)cc1)S(C)(=O)=O,10,1,36,57*,-13,21,59*,57*,85*,82*,65*
CN=C1SC(C(=O)Nc2ccccc2Cl)CC(=O)N1c1ccc(OC(F)(F)Cl)cc1 (stereo not given),14,1,3,11,-2,1,x,x,x,x,x
CCOc1ccc2ccccc2c1CNc1nnnn1C,-2,0,0,-1,5,10,x,x,x,x,x
CCN(CC)c1ccc(/C=N/NC(=O)c2ccco2)cc1,-409,-53,x,x,x,2,x,x,x,x,x
O=C(O)C1CCN(C(=O)CSc2nc3cc(Cl)ccc3c(=O)n2Cc2ccccc2)CC1,14,2,0,-9,5,-1,x,x,x,x,x
COc1cccc(C(=O)Nc2cccc(SC)c2)c1,12,2,55*,79*,75*,-2,72*,72*,90*,65*,70*
